According to ChEMBL document CHEMBL1221188, “Small-molecule activation of procaspase-3 to caspase-3 as a personalized anticancer strategy” (Nat Chem Biol, 2006):
pEC50, pIC50: −log10 of the molar value. Activity calls are given as the source filed them. No cut-off for these calls is given here.

Columns and labels:
[1] = target: T1, Caspase-3 (Homo sapiens, UniProt P42574); assay: Activation of N-terminal His6-tagged recombinant procaspase-3 expressed in Escherichia coli assessed as hydrolysis of acetyl-DEVD-p-nitroanilide after 2 hrs by SDS-PAGE
T1 sequence (P42574 whole entry): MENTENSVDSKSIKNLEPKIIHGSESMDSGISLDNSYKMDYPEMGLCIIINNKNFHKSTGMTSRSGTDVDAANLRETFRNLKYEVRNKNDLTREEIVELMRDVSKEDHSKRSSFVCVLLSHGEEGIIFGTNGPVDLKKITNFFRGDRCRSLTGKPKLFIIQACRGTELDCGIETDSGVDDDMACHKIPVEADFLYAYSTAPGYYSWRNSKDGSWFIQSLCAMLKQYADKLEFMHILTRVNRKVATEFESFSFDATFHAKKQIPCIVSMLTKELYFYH

[2] = tested on: HL-60; assay: Induction of apoptosis in human HL60 cells assessed as mitochondrial membrane depolarization at 10 uM after 12 hrs by fluorescence assay; assay type: functional, cell-based
Summary of the method: (§1)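 HL-60 cells exposed to drug in DMSO or DMSO alone for various times, stained with JC-9 dye for 10 min at room temperature, then analysed by flow cytometry at 525/675 nm on 50,000 cells. Depolarization was derived from the red-channel shift.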

[3] = tested on: HL-60; assay: Induction of apoptosis in human HL60 cells assessed as increase in PARP1 cleavage at 100 uM after 12 hrs by fluorescence assay; assay type: functional, cell-based
Summary of the method: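 HL-60 cells given NAD+ with or without drug for various times, then lysed in PARP buffer with 25 mM H2O2 (60 min, 37 °C). Remaining NAD+ was measured fluorometrically after KOH/acetophenone (10 min, 4 °C) and formic acid (5 min, 110 °C). PARP activity is expressed relative to control wells.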

[4] = tested on: HL-60; assay: Induction of apoptosis in human HL60 cells assessed as increase in PARP1 cleavage at 10 uM after 12 hrs by fluorescence assay; assay type: functional, cell-based
[5] = tested on: HL-60; assay: Induction of apoptosis in human HL60 cells assessed as increase in caspase-3 activity at 10 uM after 12 hrs; assay type: functional, cell-based
Summary of the method: (§2)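 HL-60 cells were treated with a range of drug concentrations for various times, then washed. They were lysed by sonication in ice-cold caspase assay buffer and given Ac-DEVD-pNA. Absorbance at 405 nm was read every 2 min for 2 h, and the cleavage rate came from the linear slope.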

[6] = Plasma concentration in BALB/c mouse xenografted with human ACHN cells at 5 mg administered via pellet measured after 54 days of tumor implantation; assay type: ADME, organism-based
[7] = tested on: Mus musculus; assay: Toxicity in BALB/c mouse xenografted with human ACHN cells assessed as effect on food intake at 5 mg administered via pellet measured after 54 days of tumor implantation; assay type: organism-based; settings: in vivo, other, 1296 h
Summary of the method: (§3)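 Ovariectomized female athymic BALB/c nu/nu mice; ACHN cells in Matrigel injected subcutaneously into four flanks. After 4 weeks (mean tumor area 34.3 mm2), 20-mg cholesterol pellets with 0, 1 or 5 mg drug implanted subcutaneously; six mice per group. Tumor volume v = 0.5·a·b2 measured weekly. Food intake over two consecutive 24-h periods at study end (8 weeks post-implant).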

[8] = tested on: NCI-H226; assay: Antitumor activity against human NCI-H226 cells xenografted in BALB/c mouse assessed as suppression of tumor metastasis at 100 mg/kg, po administered from day 1 to 4 and day 7 to 11 measured after 28 days; assay type: functional, organism-based; design: dose 100 mg/kg
Summary of the method: (§4)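 Male athymic nude mice received 2 × 10^6 NCI-H226 cells by tail-vein injection. Dosing was 100 mg/kg by oral gavage in 24:1 vegetable oil/DMSO once daily on days 1–4 and 7–11, against vehicle, four mice per group. Body weight was followed. At 28 d the lungs were examined, sectioned, stained and imaged for tumor burden.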

[9] = tested on: HL-60; assay: Induction of apoptosis in human HL60 cells assessed non-viable necrotic cells at 5 uM after 28 hrs using annexin V-propidium iodide staining by flow cytometry; assay type: functional
[10] = tested on: HL-60; assay: Induction of apoptosis in human HL60 cells assessed late apoptotic cells at 5 uM after 28 hrs using annexin V-propidium iodide staining by flow cytometry; assay type: functional
[11] = tested on: NCI-H226; assay: Antitumor activity against human NCI-H226 cells isolated from BALB/c mouse xenograft assessed as decrease in metastatic tumor burden at 100 mg/kg, po administered from day 1 to 4 and day 7 to 11 measured after 28 days by imaging assay; assay type: functional, organism-based; design: dose 100 mg/kg; summary of the method: as §4
[12] = tested on: NCI-H226; assay: Induction of apoptosis in human NCI-H226 cells isolated from BALB/c mouse xenograft assessed as DNA fragmentation at 100 mg/kg, po SID for 21 days measured after 1 week post last dose by TUNEL assay; assay type: functional, organism-based; design: dose 100 mg/kg
Summary of the method: (§5)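 Subcutaneous NCI-H226 tumors from nude mice dosed orally (50 or 100 mg/kg daily for 21 d in 24:1 vegetable oil/DMSO) were resected at end of study, sectioned and scored by TUNEL staining.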

[13] = tested on: HL-60; assay: Induction of apoptosis in human HL60 cells assessed viable cells at 5 uM after 28 hrs using annexin V-propidium iodide staining by flow cytometry; assay type: functional
[14] = tested on: HL-60; assay: Induction of apoptosis in human HL60 cells assessed as mitochondrial membrane depolarization at 100 uM after 12 hrs by fluorescence assay; assay type: functional, cell-based; summary of the method: as §1
[15] = tested on: Mus musculus; assay: Toxicity in BALB/c mouse xenografted with human NCI-H226 cells assessed as effect on body weight at 100 mg/kg, po administered from day 1 to 4 and day 7 to 11 measured after 28 days; assay type: organism-based; design: dose 100 mg/kg, route oral; settings: in vivo, 672 h; summary of the method: as §4
[16] = tested on: NCI-H226; assay: Antitumor activity against human NCI-H226 cells xenografted in po dosed BALB/c mouse administered SID for 21 days assessed as retardation of tumor growth measured after 1 week post last dose; assay type: functional, organism-based
Summary of the method: (§6)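 Male athymic BALB/c nude mice, 5 weeks old; 2 × 10^6 NCI-H226 cells injected subcutaneously into the flanks, eight mice per group, three tumors per mouse. Once tumors reached about 50 mm3 (~4 weeks), 0, 50 or 100 mg/kg was given by oral gavage in 24:1 vegetable oil/DMSO once daily for 21 d. Caliper volume (v = 0.5·a·b2) and body weight tracked; killed 1 week later.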

[17] = Cytotoxicity against human colon cells after 24 hrs by MTS/PMS assay; assay type: cell-based; settings: Colon cell
[18] = tested on: HL-60; assay: Induction of apoptosis in human HL60 cells assessed early apoptotic cells at 5 uM after 28 hrs using annexin V-propidium iodide staining by flow cytometry; assay type: functional
[19] = tested on: HL-60; assay: Induction of apoptosis in human HL60 cells assessed early apoptotic cells at 100 uM after 20 hrs using annexin V-propidium iodide staining by flow cytometry; assay type: functional
Summary of the method: (§7)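 HL-60 cells treated 20 h at 37 °C with 100 µM drug in DMSO or DMSO alone; washed, stained with annexin V–Alexa Fluor 488 (15 min, 23 °C) plus propidium iodide; flow cytometry at 525 and 675 nm, ≥50,000 cells per experiment.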

[20] = tested on: NCI-H226; assay: Induction of apoptosis in human NCI-H226 cells isolated from BALB/c mouse xenograft assessed as DNA fragmentation at 50 mg/kg, po SID for 21 days measured after 1 week post last dose by TUNEL assay; assay type: functional, organism-based; design: dose 50 mg/kg; summary of the method: as §5
[21] = tested on: HL-60; assay: Induction of apoptosis in human HL60 cells assessed as increase in caspase-3 activity at 100 uM after 12 hrs; assay type: functional, cell-based; summary of the method: as §2
[22] = tested on: HL-60; assay: Induction of apoptosis in human HL60 cells assessed as chromatin condensation at 100 uM after 20 hrs measured by Hoechst-33258 staining; assay type: functional, cell-based
Summary of the method: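 HL-60 cells were treated 20 h with 100 µM drug in DMSO against a DMSO control. Cells were then fixed in ice-cold ethanol overnight at 4 °C and stained with Hoechst-33258 for 30 min at room temperature. Condensed chromatin was viewed microscopically at 400× magnification.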

[23] = tested on: HL-60; assay: Induction of apoptosis in human HL60 cells assessed as increase in caspase-3 activity at 100 uM up to 2 hrs; assay type: functional; summary of the method: as §2
[24] = Cytotoxicity against human colon cancer cells after 24 hrs by MTS/PMS assay; assay type: functional, cell-based; settings: Cancer cell lines
[25] = tested on: HL-60; assay: Inhibition of apoptosis in human HL60 cells at 100 uM after 24 hrs using annexin V-propidium iodide staining by flow cytometry in presence of pan-caspase inhibitor Z-VAD-FMK; assay type: functional, cell-based
[26] = tested on: HL-60; assay: Induction of apoptosis in human HL60 cells assessed viable cells at 100 uM after 20 hrs using annexin V-propidium iodide staining by flow cytometry; assay type: functional; summary of the method: as §7
[27] = tested on: Mus musculus; assay: Toxicity in BALB/c mouse xenografted with human NCI-H226 cells assessed as effect on body weight at 50 to 100 mg/kg, po SID for 21 days measured after 1 week post last dose; assay type: organism-based; design: dose 50-100 mg/kg, route oral; settings: in vivo, 168 h; summary of the method: as §6
[28] = tested on: ACHN; assay: Antitumor activity against human ACHN cells xenografted in BALB/c mouse assessed as tumor growth at 5 mg administered via pellet measured after 54 days of tumor implantation; summary of the method: as §3
[29] = target: Caspase-3 (Homo sapiens, UniProt P42574, D179A); assay: Activation of N-terminal His6-tagged recombinant procaspase-3 D179A mutant expressed in Escherichia coli assessed as hydrolysis of acetyl-DEVD-p-nitroanilide after 2 hrs by SDS-PAGE; settings: in the assay text read “by spectrophotometry” for “by SDS-PAGE”
Summary of the method: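 Alanine substitution in the procaspase-3 safety-catch Asp-Asp-Asp triad (Asp179, Asp180, Asp181). The wild-type or mutant proenzyme was incubated with a range of compound concentrations for 12 h at 37 °C. Ac-DEVD-pNA was then added and absorbance at 405 nm was read every 2 min for 2 h. Activity was taken from the linear-phase slope and expressed as relative increase per mutant.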

[30] = tested on: HL-60; assay: Induction of apoptosis in human HL60 cells assessed late apoptotic cells at 100 uM after 20 hrs using annexin V-propidium iodide staining by flow cytometry; assay type: functional; summary of the method: as §7
[31] = tested on: HL-60; assay: Induction of apoptosis in human HL60 cells assessed non-viable necrotic cells at 100 uM after 20 hrs using annexin V-propidium iodide staining by flow cytometry; assay type: functional; summary of the method: as §7

Caspase-3 (Homo sapiens, UniProt P42574, D179A), sequence (P42574 176-277 D179A limits assumed, one chain of several): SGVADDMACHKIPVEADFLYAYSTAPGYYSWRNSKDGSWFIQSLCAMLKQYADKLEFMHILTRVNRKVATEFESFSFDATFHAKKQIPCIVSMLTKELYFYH

c1ccc(CN2CCNCC2)cc1
pEC50 [1]: < 4.30

CN1CCN(CC(=O)N/N=C/c2ccccc2O)CC1
pEC50 [1]: < 4.30

C/C=N/NC(=O)CN1CCN(Cc2ccccc2)CC1
pEC50 [1]: < 4.30

NNC(=O)CN1CCN(Cc2ccccc2)CC1
pEC50 [1]: < 4.30

CCOC(=O)CN1CCN(Cc2ccccc2)CC1
pEC50 [1]: < 4.30

c1ccc(CN2CCN(Cc3ccccc3)CC2)cc1
pEC50 [1]: < 4.30

O=C(CN1CCN(Cc2ccccc2)CC1)N/N=C/c1ccccc1
pEC50 [1]: < 4.30

COc1cc([C@@H]2c3cc4c(cc3[C@@H](O[C@@H]3O[C@@H]5CO[C@@H](C)O[C@H]5[C@H](O)[C@H]3O)[C@H]3COC(=O)[C@H]23)OCO4)cc(OC)c1O
Activity [2]: Active | Activity [3]: Active | Activity [4]: Active | Activity [5]: Active

CCOC(=O)CN1CCNCC1 [ETHYL PIPERAZINOACETATE]
pEC50 [1]: < 4.30

C=CCc1cccc(/C=N/NC(=O)CN2CCN(Cc3ccccc3)CC2)c1O [PAC-1]
concentration at 1296 h [6]: 4.4 nM | Activity [7]: Non-toxic | Activity [8]: Active | Activity [9]: 0.26% | Activity [10]: 8.73% | Activity [11]: Active | Activity [12]: Active | Activity [13]: 10.26% | Activity [14]: inactive | Activity [15]: Non-toxic | inhibition [16]: Dose-dependent effect | pIC50 [17]: 5.30 | Activity [18]: 80.75% | Activity [19]: 80.2% | Activity [20]: Active | Activity [21]: Active | Activity [22]: Active | Activity [23]: 50% | pIC50 [24]: 8.52 | Activity [3]: Active | Activity [25]: inactive | Activity [4]: Active | Activity [26]: 9.8% | Activity [27]: Non-toxic | Activity [28]: Active | inhibition [28]: Active | pEC50 [29]: 3.88 | Activity [30]: 9.6% | Activity [31]: 0.4%
